Our source for the inhibition values is PubChem BioAssay AID720543 (The Scripps Research Institute Molecular Screening Center, 2013).

Hit rate of the full screen: of about 370,000 compounds, about 2,000 (0.54%) were called active.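 How the source made its calls: active means inhibition exceeding the mean over every tested compound plus 3 SD (cut at about 30% in these data); inactive means the rest.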 The full list was thinned out, with actives kept by preference.

Chain of (Lyso)-N-acylphosphatidylethanolamine lipase (Mus musculus) (Q8VD66 whole entry, looked up): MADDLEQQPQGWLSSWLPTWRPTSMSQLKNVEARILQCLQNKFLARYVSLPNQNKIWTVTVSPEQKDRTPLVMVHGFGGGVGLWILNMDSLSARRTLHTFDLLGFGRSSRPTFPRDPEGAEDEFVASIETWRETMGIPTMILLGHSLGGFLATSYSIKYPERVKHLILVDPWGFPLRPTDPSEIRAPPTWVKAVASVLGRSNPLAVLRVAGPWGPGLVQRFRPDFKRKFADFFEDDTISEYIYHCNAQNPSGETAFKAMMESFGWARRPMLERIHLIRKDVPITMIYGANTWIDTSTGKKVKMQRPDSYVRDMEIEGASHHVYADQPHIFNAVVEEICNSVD

The target of the test is (Lyso)-N-acylphosphatidylethanolamine lipase (Mus musculus) (UniProt Q8VD66). Put plainly: mouse ABHD4 hydrolase activity blockers – biochemical, fluorescence polarization, primary screen (AID 720543).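 Further: 0% = plate median of compound wells and 100% = S159A mutant with DMSO.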 To be noted: purified mABHD4, FP-Rh probe fluorescence polarization; at 8.92 µM; stronger effect = higher value. The method, boiled down:
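system = mouse ABHD4 enzyme, wild type | medium = HEPES pH 7.0, NaCl, Pluronic buffer | also added = FP-Rh probe | incubation = Enzyme–compound pre-incubation 45 min, then probe 60 min, both 25 °C | technique = fluorescence polarization, excitation 525 nm, emission 598 nm, BODIPY TMR filters | controls = S159A mutant high control, sample median low control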
On to `CO[C@@H]1CN(C)C(=O)c2cc(NC(=O)C3CC3)ccc2OC[C@H](C)N(C(=O)CN2CCOCC2)C[C@@H]1C`, for which the inhibition was -0.34% (inactive).

For `O=C1c2ccccc2C(=O)C1C(=O)C1CC1`, the inhibition was 10.5% (inactive).

With `O=C1C=CC(=O)N1c1ccc(N2CCCCC2)cc1`, the inhibition is 40.5% (active).

Turning to `CN(C)c1ccc(C(CC(=O)O)C(=O)O)cc1` (stereo not given), the inhibition was 24.1% (inactive).

In the case of `O=C(CSc1nc2ccccc2n1Cc1ccccc1Cl)N/N=C\c1c[nH]c2ccccc12`, the inhibition is -14.1% (inactive).

As to `COc1ccccc1NC(=O)CCC(=O)OC(C)C(=O)c1ccccc1` (stereo not given), the inhibition is 4.06% (inactive).

As for `Cc1ccc(-c2nc(C3CCCN(S(=O)(=O)c4ccc(Br)s4)C3)no2)cc1` (stereo not given), the inhibition is 7.38% (inactive).

Consider `CCC(CO)Oc1cc(NC(=O)c2cccc(F)c2)c2ncn(C(C)C)c2c1` (stereo not given), for which the inhibition is 44.4% (active).

For the compound `CC(C)(C)c1ccc(S(=O)(=O)NCC2CCN(C(=O)C(=O)c3cc4ccccc4o3)CC2)cc1`, the inhibition is -26.4% (inactive).

`O=C(NCc1ccco1)C1CCCN(S(=O)(=O)c2cccc3nonc23)C1` (stereo not given): the inhibition was 5.79% (inactive).

On to `COC(=O)C1=C(C)N(Cc2ccc(C(F)(F)F)cc2)C(=NCc2ccccc2)NC1c1ccccc1C(F)(F)F` (stereo not given), for which the inhibition is 6.99% (inactive).

For `O=C1CCC([N+](=O)[O-])C(c2ccccc2Br)N1` (stereo not given), the inhibition was -0.46% (inactive).

As to `CN(C)CCCN(Cc1cc2cc3c(cc2[nH]c1=O)OCCO3)C(=O)NC1CCCCC1`, the inhibition was 1.3% (inactive).

With `COc1cccc(/C=N/Nc2ccc(S(=O)(=O)Nc3ccccc3C(=O)O)cc2[N+](=O)[O-])c1O`, the inhibition was 70.3% (active).

In the case of `COc1ccc(C(CC(=O)c2ccccc2)S(=O)(=O)c2ccccc2)cc1` (stereo not given), the inhibition is -2.98% (inactive).

`COc1ccc(C2Nc3ccccc3C(=O)N2Cc2cccs2)cc1COc1c(C)cccc1C` (stereo not given): the inhibition is -15.8% (inactive).

`CCOC(=O)c1csc(NC(=O)C2CCCN(S(=O)(=O)c3ccc(Cl)s3)C2)n1` (stereo not given): the inhibition was -51.6% (inactive).

With `Oc1ccc(N=Cc2sc3ccccc3c2Cl)cc1`, the inhibition is 88.4% (active).

With `C=CCN1C(C(=O)OC)CN(Cc2cn(Cc3ccccc3)nn2)CCS1(=O)=O` (stereo not given), the inhibition was -0.95% (inactive).

With `Nc1[nH]c(C(=O)c2ccccc2)c(-c2ccc(Br)cc2)c1C(=O)NC1CC1`, the inhibition was 1.95% (inactive).

Turning to `Cc1ccc(C)c(NC(=O)CCS(=O)(=O)c2ccccc2)c1`, the inhibition is -4.18% (inactive).

For the compound `COC(=O)c1c(-c2ccc(OC)cc2)c2c(c3c4cc(OC)ccc4n(S(=O)(=O)c4ccc(F)cc4)c13)C(=O)N(C)C2`, the inhibition is -0.06% (inactive).

In the case of `CCN(CC(=O)NCc1cccs1)C(=O)c1cccc(S(=O)(=O)Nc2ccccc2OC)c1`, the inhibition is -5.42% (inactive).

As to `Cc1ccc(S(=O)(=O)N(C)C)cc1NC(=O)c1n[nH]c(=O)c2ccccc12`, the inhibition is -9.11% (inactive).

As for `CNc1[nH]ncc1[N+](=O)[O-]`, the inhibition was 7.62% (inactive).

As for `CC1CCN(c2ccc(C(=O)Nc3nnc(C4CC4)s3)cc2[N+](=O)[O-])CC1`, the inhibition is 2.94% (inactive).

In the case of `Oc1ccc(CNc2ccccc2O)cc1`, the inhibition is 37.8% (active).

On to `Fc1cccc(Cc2noc(CN3CCN(c4cnccn4)CC3)n2)c1`, for which the inhibition is -0.5% (inactive).

Turning to `C=C1c2c(Cl)ccc(O)c2C(O)=C2C(=O)[C@]3(O)C(O)=C(C(N)=O)C(=O)[C@@H](N(C)C)[C@@H]3[C@@H](O)C12` (stereo not given in full), the inhibition is 69.7% (active).

In the case of `C[C@@H]1CN([C@@H](C)CO)C(=O)c2cccc(NC(=O)Nc3cccc4ccccc34)c2O[C@H]1CN(C)S(=O)(=O)c1ccccc1F`, the inhibition is -0.79% (inactive).

Consider `Cc1cc(=O)[nH]c(SCC(=O)Nc2ccc(F)cc2F)n1`, for which the inhibition is 2.2% (inactive).

Turning to `CC1(C)CC(=O)C(C2c3ccccc3S(=O)(=O)c3ccccc32)C(=O)C1`, the inhibition was 0.77% (inactive).

With `NC1=CC(=O)C(=O)c2cccnc21`, the inhibition was 59.2% (active).

With `O=[N+]([O-])c1cc(S(=O)(=O)Nc2cccc(Cl)c2)ccc1N=Nc1c(O)[nH]c2ccccc12`, the inhibition is 7.74% (inactive).

As to `COc1ccc(/C=C/c2nnc(NC(=O)C(C)C)s2)cc1`, the inhibition was -1.43% (inactive).

As to `O=C(COc1ccc(Cl)cc1)NCCSc1ccccc1`, the inhibition was -6.3% (inactive).

Regarding `O=C(N/N=C/c1cccc([N+](=O)[O-])c1)C1CC(=O)N(c2ccc(Br)cc2)C1` (stereo not given), the inhibition is -2.95% (inactive).

Consider `CC(=O)c1ccc(S(=O)(=O)NCC2CCN(C(=O)C(=O)c3cccs3)CC2)cc1`, for which the inhibition is -4.2% (inactive).

Consider `Cc1ccccc1CS(=O)(=O)Cc1ccc(C(=O)Nc2ccc(Cl)cc2)o1`, for which the inhibition is 1.54% (inactive).

In the case of `C=CCN1C(=O)[C@@H](CC(=O)NCCCOCCCC)[C@]2(C(=O)OCC)CCCCC/C=C/12`, the inhibition is -1.53% (inactive).

Consider `c1csc(-c2nnc(COc3ccc4c(c3)OCO4)o2)c1`, for which the inhibition is 2.17% (inactive).

Take `C[C@@H](NC(=O)c1ccccc1OCC(=O)Nc1ccc(I)cc1)C(=O)N(C)Cc1ccccc1`: the inhibition was -28.4% (inactive).

Consider `CCc1ccc(-c2nn(-c3ccccc3C)cc2C(=O)N2CCN(C3CCS(=O)(=O)C3)CC2)cc1` (stereo not given), for which the inhibition is 5.26% (inactive).

Regarding `COc1cc(/C=C/C(=O)O)cc(S(=O)(=O)Nc2ccccc2C(=O)NCCc2ccccc2)c1OC`, the inhibition is 6.19% (inactive).

As for `COC(=O)C[C@@H]1CC[C@@H]2[C@H](COc3ccc(NC(=O)c4cccc(F)c4)cc3C(=O)N2C)O1`, the inhibition is -0.54% (inactive).

Take `COCC(=O)Nc1c(C(=O)N2CCCC2)oc2ccccc12`: the inhibition was -0.25% (inactive).

Regarding `COC(=O)[C@]12C[C@H](CC(=O)NCc3ccccc3)C(=O)N(CCc3ccc(OC)c(OC)c3)C1=C[C@H](C(C)(C)C)O[C@@H]2C`, the inhibition was 4.6% (inactive).

Consider `CCOC(=O)C1Nc2ccc(C(F)(F)F)cc2C2C=CCC12` (stereo not given), for which the inhibition was 41.8% (active).

Turning to `Cc1cc(NS(=O)(=O)c2ccc(NC(=O)CSc3nnc(-c4ccc(C(C)(C)C)cc4)n3Cc3ccco3)cc2)nc(C)n1`, the inhibition was -7.09% (inactive).

As to `O=C(Nc1ccc(Br)cc1)OCCN1C(=O)CCC12CCC(c1ccccc1)CC2` (stereo not given), the inhibition was 0.58% (inactive).

`COc1cccc2c1C(=O)c1c(O)c3c(c(O)c1C2=O)CC(O)(C(C)=NNC(=O)c1ccc(Cl)c(Cl)c1)CC3OC1CC(N)C(O)C(C)O1` (stereo not given): the inhibition was 67.4% (active).

Take `O=[N+]([O-])c1cc(Cl)cc(/C=N/NC(=S)Nc2cc(S(=O)(=O)N3CCOCC3)ccc2Cl)c1O`: the inhibition was 32.2% (active).

As for `O=C(c1ccc2c(c1)N(Cc1ccc(F)cc1)C(=O)CS2)N1CCOCC1`, the inhibition was -7.7% (inactive).

For `Cn1c(SCC(=O)N2CCOCC2)nnc1-c1ccc(NC(=O)c2ccccc2F)cc1`, the inhibition is 1.97% (inactive).

For `O=C(/C=C/c1ccc([N+](=O)[O-])cc1)NCCSCc1ccco1`, the inhibition was -1.92% (inactive).
